From ChEMBL document CHEMBL2062385, “Bone-targeting glycol and NSAIDS ester prodrugs of rhein: synthesis, hydroxyapatite affinity, stability, anti-inflammatory, ulcerogenicity index and pharmacokinetics studies” (Eur J Med Chem, 2012)
The source made the active and inactive calls. The rule behind the calls is not given here.

System: Hydroxyapatite
Test: Binding affinity to bone mineral hydroxyapatite after 30 mins by RP-HPLC analysis
Details: not given
Method in brief: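 Each compound (10 mL, 0.1 mmol/L in water) stirred vigorously with 20, 40 or 80 mg hydroxyapatite for 30 min. Then analysed by HPLC on C18 with methanol/0.1% H3PO4 90:10 (pH 2.3), 25 °C, 1.0 mL/min, 254 nm detection. n = 3.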

Question: With `CC(C)Cc1ccc(C(C)C(=O)OCCOCCOC(=O)c2cc(O)c3c(c2)C(=O)c2cccc(O)c2C3=O)cc1` (stereo not given) as the compound, how does the Activity read?
Answer: Its Activity is “Active”.

Question: Which Activity does the source give for `CC(C)Cc1ccc(C(C)C(=O)O)cc1` (stereo not given) [IBUPROFEN] here?
Answer: The Activity was “inactive”.

Question: For `CC(=O)Oc1cccc2c1C(=O)c1c(OC(C)=O)cc(C(=O)OCCO)cc1C2=O`, which Activity is on record?
Answer: The Activity was “Active”.

Question: Which Activity does the source give for `CC(=O)Oc1cccc2c1C(=O)c1c(OC(C)=O)cc(C(=O)OCCOC(=O)C(C)c3ccc(CC(C)C)cc3)cc1C2=O` (stereo not given) here?
Answer: The Activity was “Active”.

Question: For `CC(=O)Oc1cccc2c1C(=O)c1c(OC(C)=O)cc(C(=O)OCCOCCOC(=O)C(C)c3ccc(CC(C)C)cc3)cc1C2=O` (stereo not given), which Activity is on record?
Answer: The Activity was “Active”.

Question: For `CC(=O)Oc1cccc2c1C(=O)c1c(OC(C)=O)cc(C(=O)OCCOC(=O)Cc3ccccc3Nc3c(Cl)cccc3Cl)cc1C2=O`, which Activity is on record?
Answer: Its Activity is “Active”.

System: Mus musculus
Test: Ulcerogenic activity in Kunming mouse assessed as ulcer index at 1 mmol/kg, po measured after 4 hrs
Format: toxicity, organism-based
Details: in vivo
Method in brief: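 Kunming mice of either sex (18-22 g), ten per group, fasted from food and water for 24 h. Then given 1.0 mmol/kg orally as a suspension in 1% methylcellulose. Killed at 4 h; stomachs fixed 30 min in 10% formaldehyde, opened along the greater curvature and ulcers measured under a magnifier. Ulcer index = summed lesion length (mm) per stomach averaged over 10 animals.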

Question: Which UI does the source give for `CC(C)Cc1ccc(C(C)C(=O)OCCOCCOC(=O)c2cc(O)c3c(c2)C(=O)c2cccc(O)c2C3=O)cc1` (stereo not given) here?
Answer: The UI was 5.8.

Question: Which UI does the source give for `CC(C)Cc1ccc(C(C)C(=O)O)cc1` (stereo not given) [IBUPROFEN] here?
Answer: The UI was 8.3.

System: not listed separately
Test: Prodrug conversion at pH 1.2 assessed as hydrolysis up to 24 hrs by HPLC analysis
Format: physicochemical
Details: buffer, pH 1.2, 24 h
Method in brief: (§1)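 Prodrugs held at 37 °C for up to 24 h in phosphate-buffered saline adjusted to pH 1.2 or pH 7.4. Samples taken at set intervals. Released parent drugs quantified by C18 HPLC with methanol/0.1% H3PO4 90:10 (pH 2.3), 25 °C, 1.0 mL/min, 254 nm. Run in triplicate.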

Question: For `CC(C)Cc1ccc(C(C)C(=O)OCCOCCOC(=O)c2cc(O)c3c(c2)C(=O)c2cccc(O)c2C3=O)cc1` (stereo not given), which Drug metabolism is on record?
Answer: The Drug metabolism was “Active”.

Question: Which Drug metabolism does the source give for `CC(=O)Oc1cccc2c1C(=O)c1c(OC(C)=O)cc(C(=O)OCCO)cc1C2=O` here?
Answer: The Drug metabolism was “Active”.

Question: For `CC(=O)Oc1cccc2c1C(=O)c1c(OC(C)=O)cc(C(=O)OCCOC(=O)C(C)c3ccc(CC(C)C)cc3)cc1C2=O` (stereo not given), which Drug metabolism is on record?
Answer: Its Drug metabolism is “Active”.

Question: With `CC(=O)Oc1cccc2c1C(=O)c1c(OC(C)=O)cc(C(=O)OCCOCCOC(=O)C(C)c3ccc(CC(C)C)cc3)cc1C2=O` (stereo not given) as the compound, how does the Drug metabolism read?
Answer: The Drug metabolism was “Active”.

Question: For `CC(=O)Oc1cccc2c1C(=O)c1c(OC(C)=O)cc(C(=O)OCCOC(=O)Cc3ccccc3Nc3c(Cl)cccc3Cl)cc1C2=O`, which Drug metabolism is on record?
Answer: The Drug metabolism was “Active”.

System: Mus musculus
Test: Antiinflammatory activity in Kunming mouse assessed as inhibition of xylene-induced auricle tumefaction at 0.2 mmol/kg, po qd administered prior to challenge for 5 days measured 30 mins post challenge
Format: functional
Details: not given
Method in brief: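 Male Kunming mice (18-22 g), ten per group, dosed once daily for 5 days at 0.2 mmol/kg; controls got 0.9% NaCl. A 7 mm filter soaked in xylene was held on the right ear for 30 s, 1 h after the last dose. Mice were killed 30 min later and 7 mm ear punches taken. Inhibition = (1 − a/b)×100%, from tumefaction degree of control and test groups.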

Question: With `CC(C)Cc1ccc(C(C)C(=O)OCCOCCOC(=O)c2cc(O)c3c(c2)C(=O)c2cccc(O)c2C3=O)cc1` (stereo not given) as the compound, how does the inhibition in vivo at 200 µmol/kg read?
Answer: Its inhibition in vivo at 200 µmol/kg is 32.7%.

Question: Which inhibition in vivo at 200 µmol/kg does the source give for `CC(C)Cc1ccc(C(C)C(=O)O)cc1` (stereo not given) [IBUPROFEN] here?
Answer: Its inhibition in vivo at 200 µmol/kg is 32%.

Question: For `CC(=O)Oc1cccc2c1C(=O)c1c(OC(C)=O)cc(C(=O)OCCO)cc1C2=O`, which inhibition in vivo at 200 µmol/kg is on record?
Answer: Its inhibition in vivo at 200 µmol/kg is 16%.

Question: With `CC(=O)Oc1cccc2c1C(=O)c1c(OC(C)=O)cc(C(=O)OCCOC(=O)C(C)c3ccc(CC(C)C)cc3)cc1C2=O` (stereo not given) as the compound, how does the inhibition in vivo at 200 µmol/kg read?
Answer: The inhibition in vivo at 200 µmol/kg was 35.2%.

Question: With `CC(=O)Oc1cccc2c1C(=O)c1c(OC(C)=O)cc(C(=O)OCCOCCOC(=O)C(C)c3ccc(CC(C)C)cc3)cc1C2=O` (stereo not given) as the compound, how does the inhibition in vivo at 200 µmol/kg read?
Answer: Its inhibition in vivo at 200 µmol/kg is 33%.

Question: With `CC(=O)Oc1cccc2c1C(=O)c1c(OC(C)=O)cc(C(=O)OCCOC(=O)Cc3ccccc3Nc3c(Cl)cccc3Cl)cc1C2=O` as the compound, how does the inhibition in vivo at 200 µmol/kg read?
Answer: Its inhibition in vivo at 200 µmol/kg is 44%.

System: not listed separately
Test: Prodrug conversion at pH 7.4 assessed as hydrolysis up to 24 hrs by HPLC analysis
Format: physicochemical
Details: buffer, pH 7.4, 24 h
Method in brief: as §1

Question: For `CC(C)Cc1ccc(C(C)C(=O)OCCOCCOC(=O)c2cc(O)c3c(c2)C(=O)c2cccc(O)c2C3=O)cc1` (stereo not given), which Drug metabolism is on record?
Answer: Its Drug metabolism is “Active”.

Question: For `CC(C)Cc1ccc(C(C)C(=O)O)cc1` (stereo not given) [IBUPROFEN], which Drug metabolism is on record?
Answer: The Drug metabolism was “Active”.

Question: For `CC(=O)Oc1cccc2c1C(=O)c1c(OC(C)=O)cc(C(=O)OCCO)cc1C2=O`, which Drug metabolism is on record?
Answer: Its Drug metabolism is “Active”.

Question: For `CC(=O)Oc1cccc2c1C(=O)c1c(OC(C)=O)cc(C(=O)OCCOC(=O)C(C)c3ccc(CC(C)C)cc3)cc1C2=O` (stereo not given), which Drug metabolism is on record?
Answer: The Drug metabolism was “Active”.

Question: With `CC(=O)Oc1cccc2c1C(=O)c1c(OC(C)=O)cc(C(=O)OCCOCCOC(=O)C(C)c3ccc(CC(C)C)cc3)cc1C2=O` (stereo not given) as the compound, how does the Drug metabolism read?
Answer: Its Drug metabolism is “Active”.

Question: Which Drug metabolism does the source give for `CC(=O)Oc1cccc2c1C(=O)c1c(OC(C)=O)cc(C(=O)OCCOC(=O)Cc3ccccc3Nc3c(Cl)cccc3Cl)cc1C2=O` here?
Answer: The Drug metabolism was “Active”.
